Experimental data from ChEMBL document CHEMBL1132497, “Synthesis and SAR of adatanserin: novel adamantyl aryl- and heteroarylpiperazines with dual serotonin 5-HT(1A) and 5-HT(2) activity as potential anxiolytic and antidepressant agents” (J Med Chem, 1999).

How the values were obtained:
[1] = target: T1, 5-hydroxytryptamine receptor 1A (Rattus norvegicus) (UniProt P19327); test: Inhibitory activity against 5-hydroxytryptamine 1A receptor of rat hippocampal tissue at 0.1 uM; details: Hippocampus
T1 sequence (whole entry): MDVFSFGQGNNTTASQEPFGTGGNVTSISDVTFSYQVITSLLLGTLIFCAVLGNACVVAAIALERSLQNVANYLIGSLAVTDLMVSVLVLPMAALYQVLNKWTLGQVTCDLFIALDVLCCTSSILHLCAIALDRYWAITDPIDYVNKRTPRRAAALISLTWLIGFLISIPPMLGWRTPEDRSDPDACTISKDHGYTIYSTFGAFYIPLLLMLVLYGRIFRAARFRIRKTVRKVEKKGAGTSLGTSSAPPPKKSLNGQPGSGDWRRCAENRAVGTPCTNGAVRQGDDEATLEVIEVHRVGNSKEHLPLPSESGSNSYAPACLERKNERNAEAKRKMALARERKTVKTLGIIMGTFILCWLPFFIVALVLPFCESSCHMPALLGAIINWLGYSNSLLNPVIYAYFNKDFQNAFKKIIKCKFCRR

[2] = target: D(2) dopamine receptor (Rattus norvegicus) (UniProt P61169); test: Inhibitory activity against rat limbic tissue Dopamine receptor D2 at 1 uM concentration; format: tissue-based; details: Limbic system
[3] = target: T2, 5-hydroxytryptamine receptor 1A (Rattus norvegicus, UniProt P19327); test: Antagonist activity against rat hippocampal tissue 5-hydroxytryptamine 1A receptor; format: functional, tissue-based, Hippocampus
T2 sequence (P19327 whole entry): T1 sequence (whole entry)

[4] = target: T1, 5-hydroxytryptamine receptor 1A (Rattus norvegicus); test: Inhibitory activity against rat hippocampal tissue 5-hydroxytryptamine 1A receptor at 1 uM concentration; format: tissue-based; details: Hippocampus
[5] = target: Serotonin 2 (5-HT2) receptor (Rattus norvegicus, UniProt P30994+P08909+P14842); test: Inhibitory activity against rat cortical 5-hydroxytryptamine 2 receptor; format: protein assay
How it was run: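 Cortical membranes from male Sprague–Dawley rats, incubated 15 min at 37 °C in 50 mM Tris pH 7.6 with 1.0 nM [3H]ketanserin and a range of drug concentrations. Nonspecific binding defined with 100 μM methysergide. Run by filtration and counting.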

[6] = target: T2, 5-hydroxytryptamine receptor 1A; test: Inhibitory activity against 5-hydroxytryptamine 1A receptor of rat hippocampal tissue; format: tissue-based, Hippocampus
How it was run: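 Rat hippocampal membranes from male Sprague–Dawley rats (150–250 g), preincubated 10 min at 37 °C to remove endogenous 5-HT. Used at 0.4–0.6 mg protein with 1.5–1.8 nM [3H]8-OH-DPAT and a range of drug concentrations, 10 min at 37 °C, in 50 mM Tris pH 7.7 with 0.1% ascorbate, 10 μM pargyline and 4 mM CaCl2. Nonspecific binding defined with 1 μM 5-HT. Filtration, scintillation counting. Ki from duplicate assays, 95% CI.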

Rattus norvegicus [7] = test: Antagonistic activity against quipazine induced head shakes against male Sprague-Dawley CD rats following ip administration of the compound; format: functional
How it was run: (§1)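 Male Sprague–Dawley CD rats (200–300 g), 8 per treatment, given compound or vehicle ip 30 min before quipazine 2.5 mg/kg ip or DOI 1.0 mg/kg ip. Rhythmic radial head shakes counted for 30 min after agonist. ED50 by nonlinear regression with inverse prediction.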

Rattus norvegicus [8] = test: Antagonistic activity antagonist DOI induced head shakes against male Sprague-Dawley CD rats following ip administration of the compound; format: functional
How it was run: as §1

D(2) dopamine receptor = D(2) dopamine receptor (Rattus norvegicus, UniProt P61169); test: Inhibitory activity against rat limbic tissue Dopamine receptor D2; format: tissue-based, Limbic system
How it was run: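 Rat limbic membranes, handled as in the 5-HT2 assay: 15 min at 37 °C, 50 mM Tris pH 7.6, drug concentration range. 30 nM ketanserin in all tubes to block 5-HT2 sites. Nonspecific binding defined with 10 μM sulpiride. Filtration and counting.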

Rattus norvegicus [9] = test: Antagonistic activity against […] induced serotonin syndrome against male Sprague-Dawley CD rats following ip administration of the compound; format: functional
How it was run: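 Rats were dosed ip with compound or vehicle (male Sprague–Dawley CD, 150–250 g, 8 per group), then challenged with 8-OH-DPAT 3 mg/kg ip. The six serotonin-syndrome behaviours were each rated 0–3 for a further 15 min. ED50 by nonlinear regression with inverse prediction.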

Rattus norvegicus [10] = test: Induction of serotonin syndrome against male Sprague-Dawley CD rats following ip administration of the compound; format: functional
How it was run: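 Male Sprague–Dawley CD rats (150–250 g), group-housed and acclimated 1 week, given compound or vehicle ip, 8 per group. Forepaw treading, head weaving, tremor, hindlimb abduction, flat body posture and Straub tail each rated 0–3 (maximum 18) over the first 15 min. ED50 by nonlinear regression with inverse prediction.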

[11] = target: T1, 5-hydroxytryptamine receptor 1A (Rattus norvegicus); test: Inhibitory activity against rat hippocampal tissue 5-hydroxytryptamine 1A receptor at 0.1 uM concentration; format: tissue-based; details: Hippocampus
[12] = target: D(2) dopamine receptor (Rattus norvegicus) (UniProt P61169); test: Inhibitory activity against Dopamine receptor D2 of rat limbic tissue at 1 uM; format: tissue-based; details: Limbic system

Chain of D(2) dopamine receptor (Rattus norvegicus) (P61169 whole entry): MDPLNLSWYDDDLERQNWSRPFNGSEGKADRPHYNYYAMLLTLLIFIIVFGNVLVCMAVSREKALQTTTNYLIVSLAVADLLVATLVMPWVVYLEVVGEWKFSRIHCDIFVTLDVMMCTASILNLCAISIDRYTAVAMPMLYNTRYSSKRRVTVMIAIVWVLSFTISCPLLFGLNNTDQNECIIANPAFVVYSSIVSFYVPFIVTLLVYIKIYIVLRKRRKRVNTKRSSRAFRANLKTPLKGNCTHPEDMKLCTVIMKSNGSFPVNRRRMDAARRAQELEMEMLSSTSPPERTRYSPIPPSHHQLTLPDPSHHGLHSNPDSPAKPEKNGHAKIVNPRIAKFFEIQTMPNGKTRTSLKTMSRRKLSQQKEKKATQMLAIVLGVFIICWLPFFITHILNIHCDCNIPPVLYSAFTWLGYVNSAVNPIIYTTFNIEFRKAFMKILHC
Chain of D(2) dopamine receptor (P61169 whole entry): as above

Compound | Ki [3] [nM] | Ki [5] [nM] | Ki (D(2) dopamine receptor) [nM] | further results
Cc1cccc(N2CCN(C[C@@H](C)NC(=O)C34C[C@H]5C[C@@H](C3)C[C@@H](C4)C5)CC2)c1C |  |  |  | inhibition [1]: 0%
COc1ccccc1N1CCN(CCCNC(=O)CC23C[C@H]4C[C@@H](C2)C[C@](C)(C4)C3)CC1 | 4.4 |  |  | inhibition [2]: 79%
Cc1cccc(N2CCN(C[C@H](C)NC(=O)C34C[C@H]5C[C@@H](C3)C[C@@H](C4)C5)CC2)c1C |  |  |  | inhibition [1]: 0%
COc1ccccc1N1CCN(C(=O)NC23C[C@H]4C[C@@H](C2)C[C@@H](C3)C4)CC1 |  |  |  | inhibition [4]: 0%
C[C@@H](CN1CCN(Cc2ccccc2)CC1)NC(=O)C12C[C@H]3C[C@@H](C1)C[C@@H](C2)C3 |  |  |  | inhibition [1]: 0%
O=C(NC12C[C@H]3C[C@@H](C1)C[C@@H](C2)C3)OCCN1CCN(c2ncccn2)CC1 |  |  |  | inhibition [1]: 34%
Cl.Cl.O=C(NCCN1CCN(c2ncccn2)CC1)C12C[C@H]3C[C@@H](C1)C[C@@H](C2)C3 |  | 73 | 166 | Ki [6]: 1 nM; ED50 (Rattus norvegicus [7]): 0.6 mg/kg; ED50 (Rattus norvegicus [8]): 1.8 mg/kg; ED50 (Rattus norvegicus [9]): 2.2 mg/kg; ED50 (Rattus norvegicus [10]): 12.9 mg/kg
COc1ccccc1N1CCN(CCCNC(=O)C23C[C@H]4C[C@@H](C2)C[C@@H](C3)C4)CC1.Cl.Cl | 1 | 75 | 200 | ED50 (Rattus norvegicus [7]): 4.5 mg/kg; ED50 (Rattus norvegicus [8]): 4.4 mg/kg; ED50 (Rattus norvegicus [9]): 5.8 mg/kg; ED50 (Rattus norvegicus [10]): 9 mg/kg
Cl.Cl.O=C(N[C@@H](Cc1ccccc1)CN1CCN(Cc2ccccc2)CC1)C12C[C@H]3C[C@@H](C1)C[C@@H](C2)C3 | 0.7 | 1890 | 3390 | 
O=C(OCCCN1CCN(c2cncc(Cl)n2)CC1)C12C[C@H]3C[C@@H](C1)C[C@@H](C2)C3 |  |  |  | inhibition [11]: 5%
O=C(NCCCN1CCN(c2ncccn2)CC1)NC12CC3CC(CC1C3)C2 |  |  |  | inhibition [1]: 69%; inhibition [12]: 6%
Cl.Cl.O=C(N[C@H](Cc1ccccc1)CN1CCN(Cc2ccccc2)CC1)C12C[C@H]3C[C@@H](C1)C[C@@H](C2)C3 | 2.3 | 722 | 1400 | 
O=C(OCCCN1CCN(c2ncccn2)CC1)C12CC3C[C@@H](C[C@H]1C3)C2 |  |  |  | inhibition [1]: 12%
Cl.Cl.O=C(NCCN1CCN(c2cccc(Cl)c2)CC1)C12C[C@H]3C[C@@H](C1)C[C@@H](C2)C3 | 0.89 | 16.4 | 129 | 
COc1ccccc1N1CCN(CCOC(=O)C23C[C@H]4C[C@@H](C2)C[C@@H](C3)C4)CC1.Cl.Cl | 2.5 | 712 | 13.5 | 
O=C(N[C@@H](Cc1ccccc1)CN1CCN(c2ncccn2)CC1)C12C[C@H]3C[C@@H](C1)C[C@@H](C2)C3 | 1 | 1360 | 1690 | 

Further lines, with some results ahead:

Ki [3] [nM] | Ki [5] [nM] | Ki (D(2) dopamine receptor) [nM] | Compound | further results
9 | 38 |  | COc1ccccc1N1CCN(CCNC(=O)NC23C[C@H]4C[C@@H](C2)C[C@@H](C3)C4)CC1 | inhibition [2]: 94%
9 | 77 | 93 | COc1ccccc1N1CCN(CCC(=O)NC23C[C@H]4C[C@@H](C2)C[C@@H](C3)C4)CC1.Cl.Cl | 
8.5 | 180 | 35 | COc1ccccc1N1CCN(CCCOC(=O)C23C[C@H]4C[C@@H](C2)C[C@@H](C3)C4)CC1.Cl.Cl | 
3.3 | 43.5 |  | COc1ccccc1N1CCN(CCCNC(=O)C23CC4C[C@@H](C[C@H]2C4)C3)CC1.Cl.Cl | inhibition [2]: 72%
11 |  |  | COc1ccccc1N1CCN(CCNC(=O)CC23C[C@H]4C[C@@H](C2)C[C@](C)(C4)C3)CC1 | inhibition [2]: 70%
8.5 | 2180 | 708 | Cl.Cl.O=C(OCCN1CCN(c2ncccn2)CC1)C12C[C@H]3C[C@@H](C1)C[C@@H](C2)C3 | 
0.24 | 8.2 |  | COc1ccccc1N1CCN(CCNC(=O)C23CC4C[C@@H](C[C@H]2C4)C3)CC1.Cl.Cl | inhibition [2]: 100%
